Laboratory results: ChEMBL document CHEMBL1154716, “Synthesis of some new S-triazine based chalcones and their derivatives as potent antimicrobial agents” (2010)
Converted amounts (≈) assume the structure as drawn. The source made the active and inactive calls. The calls are words filed in the database; no cut-off is given here.

What was measured:
Staphylococcus aureus [1] = assay: Antimicrobial activity against Staphylococcus aureus at 1 umol/spot after 18 hrs by TLC-bioautographic method; format: functional
How it was run: (§1)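 TLC bioautography. Samples are spotted on silica gel TLC plates, then sprayed with bacteria (1.0 × 10^5 cfu/ml) in tryptic soy broth. Plates are incubated 18 h at 37 C and sprayed with 3% aqueous p-iodonitrotetrazolium violet. After a further 3 h, growth is stopped with 70% EtOH. White zones on a pink background are scored as inhibition-zone diameter with standard errors.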

Micrococcus flavus [2] = assay: Antimicrobial activity against Micrococcus flavus at 1 umol/disk after 24 hrs by disk diffusion assay; format: functional
How it was run: (§2)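 Disc diffusion on 4 mm filter discs. Bacteria are grown overnight in LB at 28 C, then adjusted in saline to 1.0 × 10^5 cfu/ml. The suspension is mixed into top agar over peptone agar plates. Plates are incubated 24 h at 28 C, and growth-inhibition zone diameter is measured. Streptomycin and ampicillin controls are applied from a 1 mg/ml stock. Tests are done in duplicate.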

Enterobacter cloacae [3] = assay: Antimicrobial activity against Enterobacter cloacae at 1 umol/spot after 18 hrs by TLC-bioautographic method; format: functional; how it was run: as §1
Salmonella typhimurium [4] = assay: Antimicrobial activity against Salmonella Typhimurium at 1 umol/spot after 18 hrs by TLC-bioautographic method; format: functional, Salmonella enterica subsp. enterica serovar Typhimurium; how it was run: as §1
Staphylococcus aureus [5] = assay: Antimicrobial activity against Staphylococcus aureus at 10 ug/disk after 24 hrs by disk diffusion assay; format: functional; how it was run: as §2
Pseudomonas aeruginosa [6] = assay: Antimicrobial activity against Pseudomonas aeruginosa at 1 umol/disk after 24 hrs by disk diffusion assay; format: functional; how it was run: as §2
Bacillus cereus [7] = assay: Antimicrobial activity against Bacillus cereus at 1 umol/disk after 24 hrs by disk diffusion assay; format: functional; how it was run: as §2
Salmonella typhimurium [8] = assay: Antimicrobial activity against Salmonella Typhimurium at 10 ug/disk after 24 hrs by disk diffusion assay; format: functional, organism-based; conditions: Salmonella enterica subsp. enterica serovar Typhimurium; how it was run: as §2
Listeria monocytogenes [9] = assay: Antimicrobial activity against Listeria monocytogenes at 1 umol/spot after 18 hrs by TLC-bioautographic method; format: functional; how it was run: as §1
Pseudomonas aeruginosa [10] = assay: Antimicrobial activity against Pseudomonas aeruginosa after 24 hrs by microdilution technique; format: functional
How it was run: (§3)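 Broth microdilution in LB medium. Inoculum is 1.0 × 10^4 cfu per well, from a saline-adjusted suspension of 1.0 × 10^5 cfu/ml. Compounds are dissolved in DMSO. Incubated 24 h at 28 C. MIC is the lowest concentration with no visible growth under a binocular microscope. MBC is read by subculture into fresh broth for 72 h, with no growth taken as 99.5% kill. OD is read at 655 nm.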

Salmonella typhimurium [11] = assay: Antimicrobial activity against Salmonella Typhimurium after 24 hrs by microdilution technique; format: functional, Salmonella enterica subsp. enterica serovar Typhimurium; conditions: Salmonella enterica; how it was run: as §3
Pseudomonas aeruginosa [12] = assay: Antimicrobial activity against Pseudomonas aeruginosa at 1 umol/spot after 18 hrs by TLC-bioautographic method; format: functional; how it was run: as §1
Escherichia coli [13] = assay: Antimicrobial activity against Escherichia coli at 1 umol/spot after 18 hrs by TLC-bioautographic method; format: functional; how it was run: as §1
Micrococcus flavus [14] = assay: Antimicrobial activity against Micrococcus flavus after 24 hrs by microdilution technique; format: functional; how it was run: as §3
Enterobacter cloacae [15] = assay: Antimicrobial activity against Enterobacter cloacae at 1 umol/disk after 24 hrs by disk diffusion assay; format: functional; how it was run: as §2
Escherichia coli [16] = assay: Antimicrobial activity against Escherichia coli at 1 umol/disk after 24 hrs by disk diffusion assay; format: functional; how it was run: as §2
Pseudomonas aeruginosa [17] = assay: Antimicrobial activity against Pseudomonas aeruginosa at 10 ug/disk after 24 hrs by disk diffusion assay; format: functional; how it was run: as §2
Listeria monocytogenes [18] = assay: Antimicrobial activity against Listeria monocytogenes at 10 ug/disk after 24 hrs by disk diffusion assay; format: functional; how it was run: as §2
Micrococcus flavus [19] = assay: Antimicrobial activity against Micrococcus flavus at 1 umol/spot after 18 hrs by TLC-bioautographic method; format: functional; how it was run: as §1
Staphylococcus aureus [20] = assay: Antimicrobial activity against Staphylococcus aureus after 24 hrs by microdilution technique; format: functional; how it was run: as §3
Staphylococcus aureus [21] = assay: Antimicrobial activity against Staphylococcus aureus at 1 umol/disk after 24 hrs by disk diffusion assay; format: functional; how it was run: as §2
Bacillus cereus [22] = assay: Antimicrobial activity against Bacillus cereus at 1 umol/spot after 18 hrs by TLC-bioautographic method; format: functional; how it was run: as §1
Bacillus cereus [23] = assay: Antimicrobial activity against Bacillus cereus after 24 hrs by microdilution technique; format: functional; how it was run: as §3
Escherichia coli [24] = assay: Antimicrobial activity against Escherichia coli after 24 hrs by microdilution technique; format: functional; how it was run: as §3
Enterobacter cloacae [25] = assay: Antimicrobial activity against Enterobacter cloacae at 10 ug/disk after 24 hrs by disk diffusion assay; format: functional; how it was run: as §2
Listeria monocytogenes [26] = assay: Antimicrobial activity against Listeria monocytogenes at 1 umol/disk after 24 hrs by disk diffusion assay; format: functional; how it was run: as §2
Escherichia coli [27] = assay: Antimicrobial activity against Escherichia coli at 10 ug/disk after 24 hrs by disk diffusion assay; format: functional; how it was run: as §2
Micrococcus flavus [28] = assay: Antimicrobial activity against Micrococcus flavus at 10 ug/disk after 24 hrs by disk diffusion assay; format: functional; how it was run: as §2
Salmonella typhimurium [29] = assay: Antimicrobial activity against Salmonella Typhimurium at 1 umol/disk after 24 hrs by disk diffusion assay; format: functional, organism-based; conditions: Salmonella enterica subsp. enterica serovar Typhimurium; how it was run: as §2
Listeria monocytogenes [30] = assay: Antimicrobial activity against Listeria monocytogenes after 24 hrs by microdilution technique; format: functional; how it was run: as §3
Enterobacter cloacae [31] = assay: Antimicrobial activity against Enterobacter cloacae after 24 hrs by microdilution technique; format: functional; how it was run: as §3
Bacillus cereus [32] = assay: Antimicrobial activity against Bacillus cereus at 10 ug/disk after 24 hrs by disk diffusion assay; format: functional; how it was run: as §2

Nc1nc(-c2ccc(Nc3nc(Nc4ccccc4)nc(Nc4ccccc4)n3)cc2)cc(-c2cccs2)n1
inhibition zone (IZ) (Staphylococcus aureus [1]): 0.03 millimeter | inhibition zone (IZ) (Micrococcus flavus [2]): 0.04 millimeter | inhibition zone (IZ) (Enterobacter cloacae [3]): 0.08 millimeter | inhibition zone (IZ) (Salmonella typhimurium [4]): 0.09 millimeter | inhibition zone (IZ) (Staphylococcus aureus [5]): inactive | inhibition zone (IZ) (Pseudomonas aeruginosa [6]): inactive | inhibition zone (IZ) (Bacillus cereus [7]): inactive | inhibition zone (IZ) (Salmonella typhimurium [8]): inactive | inhibition zone (IZ) (Listeria monocytogenes [9]): 0.08 millimeter | MBC (Pseudomonas aeruginosa [10]): 756 µM (≈ 400 µg/mL) | MIC (Pseudomonas aeruginosa [10]): 756 µM (≈ 400 µg/mL) | MBC (Salmonella typhimurium [11]): 378 µM (≈ 200 µg/mL) | MIC (Salmonella typhimurium [11]): 189 µM (≈ 100 µg/mL) | inhibition zone (IZ) (Pseudomonas aeruginosa [12]): inactive | inhibition zone (IZ) (Escherichia coli [13]): inactive | MBC (Micrococcus flavus [14]): 378 µM (≈ 200 µg/mL) | MIC (Micrococcus flavus [14]): 189 µM (≈ 100 µg/mL) | inhibition zone (IZ) (Enterobacter cloacae [15]): inactive | inhibition zone (IZ) (Escherichia coli [16]): inactive | inhibition zone (IZ) (Pseudomonas aeruginosa [17]): inactive | inhibition zone (IZ) (Listeria monocytogenes [18]): inactive | inhibition zone (IZ) (Micrococcus flavus [19]): 0.08 millimeter | MBC (Staphylococcus aureus [20]): 378 µM (≈ 200 µg/mL) | MIC (Staphylococcus aureus [20]): 189 µM (≈ 100 µg/mL) | inhibition zone (IZ) (Staphylococcus aureus [21]): inactive | inhibition zone (IZ) (Bacillus cereus [22]): 0.09 millimeter | MBC (Bacillus cereus [23]): 378 µM (≈ 200 µg/mL) | MIC (Bacillus cereus [23]): 189 µM (≈ 100 µg/mL) | MBC (Escherichia coli [24]): 378 µM (≈ 200 µg/mL) | MIC (Escherichia coli [24]): 189 µM (≈ 100 µg/mL) | inhibition zone (IZ) (Enterobacter cloacae [25]): inactive | inhibition zone (IZ) (Listeria monocytogenes [26]): inactive | inhibition zone (IZ) (Escherichia coli [27]): inactive | zone of inhibition at 10 µg/disc (Micrococcus flavus [28]; read-out: IZ): 6 mm | inhibition zone (IZ) (Salmonella typhimurium [29]): inactive | MBC (Listeria monocytogenes [30]): 756 µM (≈ 400 µg/mL) | MIC (Listeria monocytogenes [30]): 756 µM (≈ 400 µg/mL) | MBC (Enterobacter cloacae [31]): 378 µM (≈ 200 µg/mL) | MIC (Enterobacter cloacae [31]): 189 µM (≈ 100 µg/mL) | inhibition zone (IZ) (Bacillus cereus [32]): inactive

COc1ccccc1C1CC(c2ccc(Nc3nc(Nc4ccccc4)nc(Nc4ccccc4)n3)cc2)=NN1C(C)=O (stereo not given)
inhibition zone (IZ) (Staphylococcus aureus [1]): inactive | inhibition zone (IZ) (Micrococcus flavus [2]): inactive | inhibition zone (IZ) (Enterobacter cloacae [3]): 0.08 millimeter | inhibition zone (IZ) (Salmonella typhimurium [4]; Salmonella enterica subsp. enterica serovar Typhimurium): inactive | inhibition zone (IZ) (Staphylococcus aureus [5]): inactive | inhibition zone (IZ) (Pseudomonas aeruginosa [6]): inactive | inhibition zone (IZ) (Bacillus cereus [7]): inactive | inhibition zone (IZ) (Salmonella typhimurium [8]): inactive | inhibition zone (IZ) (Listeria monocytogenes [9]): 0.08 millimeter | MBC (Pseudomonas aeruginosa [10]): 700 µM (≈ 399 µg/mL) | MIC (Pseudomonas aeruginosa [10]): 350 µM (≈ 200 µg/mL) | MBC (Salmonella typhimurium [11]): 700 µM (≈ 399 µg/mL) | MIC (Salmonella typhimurium [11]): 350 µM (≈ 200 µg/mL) | inhibition zone (IZ) (Pseudomonas aeruginosa [12]): inactive | inhibition zone (IZ) (Escherichia coli [13]): inactive | MBC (Micrococcus flavus [14]): 350 µM (≈ 200 µg/mL) | MIC (Micrococcus flavus [14]): 175 µM (≈ 99.9 µg/mL) | inhibition zone (IZ) (Enterobacter cloacae [15]): inactive | inhibition zone (IZ) (Escherichia coli [16]): inactive | inhibition zone (IZ) (Pseudomonas aeruginosa [17]): inactive | inhibition zone (IZ) (Listeria monocytogenes [18]): inactive | inhibition zone (IZ) (Micrococcus flavus [19]): inactive | MBC (Staphylococcus aureus [20]): 700 µM (≈ 399 µg/mL) | MIC (Staphylococcus aureus [20]): 350 µM (≈ 200 µg/mL) | inhibition zone (IZ) (Staphylococcus aureus [21]): inactive | inhibition zone (IZ) (Bacillus cereus [22]): inactive | MBC (Bacillus cereus [23]): 350 µM (≈ 200 µg/mL) | MIC (Bacillus cereus [23]): 175 µM (≈ 99.9 µg/mL) | MBC (Escherichia coli [24]): 700 µM (≈ 399 µg/mL) | MIC (Escherichia coli [24]): 350 µM (≈ 200 µg/mL) | inhibition zone (IZ) (Enterobacter cloacae [25]): inactive | inhibition zone (IZ) (Listeria monocytogenes [26]): inactive | inhibition zone (IZ) (Escherichia coli [27]): inactive | inhibition zone (IZ) (Micrococcus flavus [28]): inactive | inhibition zone (IZ) (Salmonella typhimurium [29]): inactive | MBC (Listeria monocytogenes [30]): 700 µM (≈ 399 µg/mL) | MIC (Listeria monocytogenes [30]): 700 µM (≈ 399 µg/mL) | MBC (Enterobacter cloacae [31]): 350 µM (≈ 200 µg/mL) | MIC (Enterobacter cloacae [31]): 175 µM (≈ 99.9 µg/mL) | inhibition zone (IZ) (Bacillus cereus [32]): inactive
